Test results from publication PMC3574199 (Bioorganic & medicinal chemistry, 2012).

Columns and labels:
Format in all cases: biochemical
rat nNOS = rat nNOS (Rattus norvegicus, UniProt P29476); assay: Nitric oxide hemoglobin capture assay, nNOS
Outline: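 Recombinant rat nNOS was expressed in E. coli. Assays ran at room temperature in 100 mM Hepes pH 7.4 with 10 µM L-arginine, 1.6 mM CaCl2, 11.6 µg/mL calmodulin, 100 µM DTT, 100 µM NADPH, 6.5 µM H4B and 3.0 µM oxyhemoglobin. Enzyme addition started the reaction, and initial rates came from NO-hemoglobin formation at 401 nm over 60 sec. Ki = IC50/(1+[S]/Km), Km 1.3 µM.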

bovine eNOS = bovine eNOS (Bos taurus, UniProt P29473); assay: Nitric oxide hemoglobin capture assay, eNOS; conditions: for selectivity n/e: ratio of Ki (eNOS) to Ki (nNOS)
murine macrophage iNOS = murine macrophage iNOS (Mus musculus, UniProt P29477); assay: Nitric oxide hemoglobin capture assay, iNOS; conditions: for selectivity n/i: ratio of Ki (iNOS) to Ki (nNOS)
Sequence of murine macrophage iNOS (P29477 whole entry): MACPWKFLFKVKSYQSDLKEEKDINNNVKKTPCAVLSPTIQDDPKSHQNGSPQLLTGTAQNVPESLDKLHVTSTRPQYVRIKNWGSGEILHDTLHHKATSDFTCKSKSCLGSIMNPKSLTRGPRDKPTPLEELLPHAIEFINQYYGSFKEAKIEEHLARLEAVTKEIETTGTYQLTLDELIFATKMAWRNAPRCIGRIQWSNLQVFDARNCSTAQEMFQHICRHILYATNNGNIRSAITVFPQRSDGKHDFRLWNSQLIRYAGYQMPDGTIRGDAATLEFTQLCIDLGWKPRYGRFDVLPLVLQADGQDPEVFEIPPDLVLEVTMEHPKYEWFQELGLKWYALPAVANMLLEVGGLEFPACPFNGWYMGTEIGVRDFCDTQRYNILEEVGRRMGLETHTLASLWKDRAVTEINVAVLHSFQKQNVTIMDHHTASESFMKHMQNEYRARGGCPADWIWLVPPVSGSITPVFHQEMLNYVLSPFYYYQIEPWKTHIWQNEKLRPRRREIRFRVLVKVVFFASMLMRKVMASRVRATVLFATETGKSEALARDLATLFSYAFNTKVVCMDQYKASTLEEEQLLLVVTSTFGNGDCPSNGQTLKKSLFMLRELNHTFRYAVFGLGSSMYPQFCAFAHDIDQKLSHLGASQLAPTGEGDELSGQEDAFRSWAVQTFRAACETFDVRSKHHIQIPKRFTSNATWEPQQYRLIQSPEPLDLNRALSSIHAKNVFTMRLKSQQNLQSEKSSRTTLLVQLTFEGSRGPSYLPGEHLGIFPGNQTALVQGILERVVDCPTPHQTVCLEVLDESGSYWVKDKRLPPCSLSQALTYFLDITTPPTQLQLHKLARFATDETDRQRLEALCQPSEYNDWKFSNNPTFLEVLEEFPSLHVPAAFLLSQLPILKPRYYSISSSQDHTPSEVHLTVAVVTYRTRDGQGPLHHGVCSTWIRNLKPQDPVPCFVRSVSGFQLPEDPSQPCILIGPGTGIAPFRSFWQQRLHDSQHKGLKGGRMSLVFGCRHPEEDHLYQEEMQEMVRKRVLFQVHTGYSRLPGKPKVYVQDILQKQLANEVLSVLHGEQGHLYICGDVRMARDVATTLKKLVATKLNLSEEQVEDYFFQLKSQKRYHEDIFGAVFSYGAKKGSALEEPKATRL

Sequence of rat nNOS (P29476 whole entry): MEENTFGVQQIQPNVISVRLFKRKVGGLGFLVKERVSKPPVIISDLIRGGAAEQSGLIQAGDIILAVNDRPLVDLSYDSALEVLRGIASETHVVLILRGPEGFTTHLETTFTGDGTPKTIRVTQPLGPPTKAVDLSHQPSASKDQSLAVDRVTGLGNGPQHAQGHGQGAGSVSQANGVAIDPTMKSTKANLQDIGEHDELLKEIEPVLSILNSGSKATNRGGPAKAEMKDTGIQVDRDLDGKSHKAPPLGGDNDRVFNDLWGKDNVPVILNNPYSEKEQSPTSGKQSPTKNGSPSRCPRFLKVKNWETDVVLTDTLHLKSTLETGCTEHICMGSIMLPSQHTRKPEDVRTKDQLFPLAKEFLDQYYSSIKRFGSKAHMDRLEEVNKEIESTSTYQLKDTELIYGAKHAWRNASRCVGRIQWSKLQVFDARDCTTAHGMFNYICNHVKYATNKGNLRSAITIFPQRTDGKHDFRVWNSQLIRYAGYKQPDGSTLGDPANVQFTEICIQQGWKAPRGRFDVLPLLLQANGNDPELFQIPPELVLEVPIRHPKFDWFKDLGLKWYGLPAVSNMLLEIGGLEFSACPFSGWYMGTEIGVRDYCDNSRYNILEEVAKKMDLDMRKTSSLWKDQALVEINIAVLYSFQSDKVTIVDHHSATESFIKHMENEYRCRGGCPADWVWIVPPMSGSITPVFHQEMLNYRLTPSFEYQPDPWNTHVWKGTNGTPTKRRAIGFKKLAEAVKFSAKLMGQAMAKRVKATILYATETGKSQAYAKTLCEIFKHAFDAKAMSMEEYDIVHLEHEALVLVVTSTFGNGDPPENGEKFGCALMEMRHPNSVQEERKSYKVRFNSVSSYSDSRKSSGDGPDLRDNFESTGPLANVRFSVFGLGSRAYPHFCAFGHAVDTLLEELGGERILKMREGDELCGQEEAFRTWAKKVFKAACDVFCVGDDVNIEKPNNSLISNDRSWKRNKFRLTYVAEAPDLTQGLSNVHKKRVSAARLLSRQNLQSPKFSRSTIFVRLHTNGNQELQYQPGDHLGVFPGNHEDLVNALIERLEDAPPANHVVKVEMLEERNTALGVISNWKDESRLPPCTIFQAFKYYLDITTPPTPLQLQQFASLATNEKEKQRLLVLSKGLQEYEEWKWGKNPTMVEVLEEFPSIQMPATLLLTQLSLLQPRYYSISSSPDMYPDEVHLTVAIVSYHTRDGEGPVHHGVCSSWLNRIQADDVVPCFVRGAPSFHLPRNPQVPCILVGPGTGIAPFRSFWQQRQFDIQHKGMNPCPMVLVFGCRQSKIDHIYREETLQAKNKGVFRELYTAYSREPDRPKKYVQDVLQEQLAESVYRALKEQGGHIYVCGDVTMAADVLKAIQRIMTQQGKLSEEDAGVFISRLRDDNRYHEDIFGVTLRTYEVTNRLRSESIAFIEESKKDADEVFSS

Compound | Ki (rat nNOS) [µM] | Ki (bovine eNOS) [µM] | selectivity n/e (bovine eNOS) | Ki (murine macrophage iNOS) [µM] | selectivity n/i (murine macrophage iNOS)
Cc1cc(N)nc(C[C@@H]2CNC[C@@H]2OCCNC2CC2c2cccc(Cl)c2)c1 (mixture of isomers) [(±) 2d, 6-(((3R,4R)-4-(2-((1S,2R/1R,2S)-2-(3-Clorophenyl)cyclopropylamino)ethoxy)pyrrolidin-3-yl)methyl)-4-methylpyridin-2-amine] | 0.071 | 26 | 370 | 0.86 | 12
Cc1cccc(C2CC2NCCO[C@H]2CNC[C@H]2Cc2cc(C)cc(N)n2)c1 (mixture of isomers) [(±) 2c, 4-Methyl-6-(((3R,4R)-4-(2-((1S,2R/1R,2S)-2-m-tolylcyclopropylamino)ethoxy)pyrrolidin-3-yl)methyl)pyridin-2-amine] | 0.14 | – | – | 10 | –
Cc1cc(N)nc(C[C@@H]2CNC[C@@H]2OCCNC(C)Cc2cccc(F)c2)c1.Cl (mixture of isomers) [(±) 2e, 6-(((3R,4R)-4-(2-(((R/S)-1-(3-fluorophenyl)propan-2-yl)amino)ethoxy)pyrrolidin-3-yl)methyl)-4-methylpyridin-2-amine] | 0.046 | 68 | 1500 | 10.2 | 220
Cc1cc(N)nc(C[C@@H]2CNC[C@@H]2OCCN[C@H]2C[C@@H]2c2cccc(F)c2)c1 [Compound 2b, 6-(((3R,4R)-4-(2-((1S,2R)-2-(3-Fluorophenyl)cyclopropylamino)ethoxy)pyrrolidin-3-yl)methyl)-4-methylpyridin-2-amine] | 0.175 | – | – | 12 | –
